Measurements from different studies.
Lines come from different studies, so protocols differ.
Target: Transient receptor potential cation channel subfamily M member 6 (TRPM6, Homo sapiens, UniProt Q9BX84)

SMILES	assay	conditions	remaining binding [%]
O=C(c1ccc(Nc2nccc(-c3cc4ccccc4s3)n2)cc1)N1CCC(N2CCCC2)CC1	binding, competition with immobilised ligand	1 µM	100
c1cncc(-c2cccc(Nc3nccc(NC4CCCCC4)n3)c2)c1	binding, competition with immobilised ligand	10 µM	97
CCCCN(CCCC)C(=O)CN1C[C@H](c2cc(OC)c3c(c2)OCO3)[C@@H](C(=O)O)[C@@H]1CC(C)(C)CCC	cell-free assay, competition with immobilised ligand	1 µM	91.6
O=C(NCC1CCOCC1)c1n[nH]cc1NC(=O)c1c(F)cccc1F	binding, competition with immobilised ligand	1 µM	85
C[C@H](c1ccc(F)cc1)N(Cc1cccc(C(=O)O)c1)C(=O)c1cnc2ccccc2c1	cell-free assay, competition with immobilised ligand	1 µM	100
CN(C)c1nccc(-c2cnn3ncccc23)n1	binding	1 µM	100
O=C(c1ccc(Nc2ncc(Cl)c(-c3cc4ccccc4s3)n2)cc1)N1CCC(N2CCCC2)CC1	binding, competition with immobilised ligand	1 µM	100
CC1CCCN1c1nccc(-c2cnn3ncccc23)n1 (centres unmarked)	binding	1 µM	100
COc1cnc(Nc2cccc(S(N)(=O)=O)c2)nc1N1CCN(c2ccccc2)C(=O)C1	binding, competition with immobilised ligand	1 µM	93
C[C@@H]1CCN(c2nccc(-c3cnn4ncccc34)n2)C1	binding	1 µM	91
O=C(NCCCN1CCOCC1)c1ccc(Nc2nccc(-c3cc4ccccc4s3)n2)cc1	binding, competition with immobilised ligand	1 µM	100
O=C(NS(=O)(=O)c1ccc(NCC2CCOCC2)c([N+](=O)[O-])c1)c1ccc(N2CCN(Cc3ccc(C(F)(F)F)cc3-c3ccc(Cl)cc3)CC2)cc1Oc1cnc2[nH]ccc2c1	cell-free assay, competition with immobilised ligand	1 µM	89
Nc1ncc2c(n1)-c1c([nH]c3ccc(C#CC4CC4)cc13)CCCC2	binding, competition with immobilised ligand	1 µM	75
CS(=O)(=O)N1CCCC(NC(=O)[C@H](CCC2CCCCC2)NC(=O)c2ccc(CNC(=O)c3cnc4ccccn34)cc2)C1 (some centres unmarked)	cell-free assay, competition with immobilised ligand	0.1 µM	100
COc1ccnn2ncc(-c3ccnc(N(C)C)n3)c12	binding	1 µM	82
N#CC1(c2ccccn2)CCN(Cc2cc(C(=O)N3CCCC3)c(=O)n3ccccc23)CC1	cell-free assay, competition with immobilised ligand	1 µM	80
N[C@H]1CCN(c2nccc(-c3cnn4ncccc34)n2)C1	binding	1 µM	91
FC(F)(F)Oc1cccc(-c2cnc3ccc(-c4ccncc4)nn23)c1	binding, competition with immobilised ligand	5 µM	84
Cc1nc(C2CCN(C(=O)c3ccc(OC(F)(F)F)cc3N)CC2)c2ncc(N3CCN(C)CC3)cc2n1	cell-free assay, competition with immobilised ligand	1 µM	100
CN(C)c1ncc(F)c(-c2cnn3ncccc23)n1	binding	1 µM	100
